This is an account of results in ChEMBL document CHEMBL1165941, “Design and synthesis of 2,4-disubstituted polyhydroquinolines as prospective antihyperglycemic and lipid modulating agents” (Bioorg Med Chem, 2010).

Test [1] has as its system Rattus norvegicus. As to the kind of experiment: Antihyperglycemic activity in Charles Foster-Wistar albino rat sucrose loaded model assessed as decrease of blood glucose level at 100 mg/kg, po administered 30 mins before glucose challenge measured up to 120 mins by glucometer. It counts as functional. The arrangement: scale not given: the % may be the effect or the level left. Conditions: in the assay text read “Sprague-Dawley” for “Charles Foster-Wistar”. In a few lines: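 Sprague–Dawley male rats with blood glucose 60–80 mg/dl, 5–6 per group, received 100 mg/kg orally as a suspension in 1.0% gum acacia; controls received vehicle. Sucrose 10.0 g/kg was given orally 30 min later. Glucose was read by glucometer at 30, 60, 90 and 120 min. Food was withheld. Percent activity came from AUC versus control.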

Test [2] has as its target Dipeptidyl peptidase 4 (Homo sapiens) (UniProt P27487). As to the kind of experiment: Inhibition of DPP4 at 100 uM after 15 mins by spectrofluorimeter. Put shortly:
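DPP-IV activity was measured at 37 °C as Gly-Pro-AMC (30 µM) cleavage in Tris–HCl pH 7.4 with test compound. Fluorescence was read at excitation 355 nm and emission 460 nm. The initial rate was taken over the first 15 min.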

In test [3] the test system is Rattus norvegicus. As to the kind of experiment: Antidyslipidemic activity in Charles Foster rat assessed as reduction of Triton WR-1339-induced increase of blood total cholesterol level at 100 mg/kg, po after 18 hrs. The arrangement: scale not given: the % may be the effect or the level left. It is filed as functional. In a few lines:
(§1)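 Hyperlipidemia induced by Triton WR-1339, 400 mg/kg ip, in adult male Charles Foster rats (200–225 g), five per group. Compounds were macerated in 0.2% w/v gum acacia, suspended in water and given 100 mg/kg po together with triton. Plasma was obtained by centrifugation at 2500g, 4 °C, 10 min and diluted 1:3 in saline. TC, PL and TG were measured by enzymatic methods.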

Test [4] in a line: Inhibition of alpha-glucosidase at 100 uM after 3 mins. In a few lines: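 α-Glucosidase (0.1 mg/mL, purified) was assayed in 67 mM sodium phosphate pH 6.8 with 1.0 mg/mL glutathione. The reaction was started with 3.0 mg/mL pNPG and followed at 405 nm every 30 s for 3 min.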
Test [5] is described as follows: Inhibition of glycogen phosphorylase assessed as […] phosphate release at 100 uM after 30 mins. In a few lines:
(§2)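 Glycogen phosphorylase was incubated with glycogen, glucose-1-phosphate, NaF and 5′-AMP for 30 min at 37 °C. The reaction was stopped with 10% TCA and 0.1 M sodium acetate. Samples were held overnight at 4 °C, then released Pi was measured.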

Test [6] concerns the target T1, Tyrosine-protein phosphatase non-receptor type 1 (Homo sapiens) (UniProt P18031).
T1 sequence (whole entry): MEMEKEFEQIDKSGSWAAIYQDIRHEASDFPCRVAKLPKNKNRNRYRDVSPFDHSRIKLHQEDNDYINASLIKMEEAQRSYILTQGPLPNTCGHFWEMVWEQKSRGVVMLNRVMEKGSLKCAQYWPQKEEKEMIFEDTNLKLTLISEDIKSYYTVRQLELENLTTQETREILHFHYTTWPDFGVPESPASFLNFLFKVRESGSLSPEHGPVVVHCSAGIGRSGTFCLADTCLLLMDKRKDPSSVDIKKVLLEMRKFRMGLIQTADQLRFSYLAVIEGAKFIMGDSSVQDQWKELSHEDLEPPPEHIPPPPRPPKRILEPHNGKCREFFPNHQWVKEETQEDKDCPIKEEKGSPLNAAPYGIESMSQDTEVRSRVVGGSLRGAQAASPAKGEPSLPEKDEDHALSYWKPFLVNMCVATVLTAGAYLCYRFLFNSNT
Put plainly: Inhibition of PTP1B assessed as p-nitrophenolate ion production at 100 uM pretreated for 10 mins measured after 30 mins. In a few lines:
(§3)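 PTP1B was preincubated 10 min with compound, with and without 0.01% Triton X-100. Substrate was 10 mM pNPP in 50 mM HEPES pH 7.0 with 1 mM DTT and 2 mM EDTA. After 30 min at 37 °C the reaction was stopped with 0.1 N NaOH and A410 was read. Product was calculated with ε 1.78×10⁴ M⁻¹cm⁻¹. Sodium orthovanadate served as standard. IC50 came from dose–response curves.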

The test system of test [7] is Rattus norvegicus. As to the kind of experiment: Antidyslipidemic activity in Charles Foster rat assessed as reduction of Triton WR-1339-induced increase of blood phospholipid level at 100 mg/kg, po after 18 hrs. The arrangement: scale not given: the % may be the effect or the level left. It counts as functional. Put shortly: as §1
The target in test [8] is T2, Glucose-6-phosphatase catalytic subunit 1 (Homo sapiens) (UniProt P35575).
T2 sequence (whole entry): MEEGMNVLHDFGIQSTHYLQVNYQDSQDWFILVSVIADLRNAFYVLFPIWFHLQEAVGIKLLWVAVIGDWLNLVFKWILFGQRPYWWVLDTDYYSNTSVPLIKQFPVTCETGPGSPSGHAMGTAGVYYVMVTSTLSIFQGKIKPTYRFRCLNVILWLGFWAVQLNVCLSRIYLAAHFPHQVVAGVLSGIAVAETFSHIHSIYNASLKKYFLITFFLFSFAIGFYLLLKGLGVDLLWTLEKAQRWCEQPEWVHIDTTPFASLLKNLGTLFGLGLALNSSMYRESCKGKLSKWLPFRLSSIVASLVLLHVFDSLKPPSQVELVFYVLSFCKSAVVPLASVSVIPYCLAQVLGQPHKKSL
As to the kind of experiment: Inhibition of glucose-6-phosphatase assessed as inositol phosphate release at 100 uM after 30 mins. Conditions: in the assay text read “inorganic phosphate” for “inositol phosphate”. In a few lines: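 Glucose-6-phosphatase was assayed in 0.3 M citrate pH 6.0 with 28 mM EDTA, 14 mM NaF, 200 mM glucose-6-phosphate and enzyme protein. After 30 min at 37 °C the reaction was stopped with 10% TCA. Activity was expressed as µmol Pi released per min per mg protein.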

Test [9] has as its system Rattus norvegicus. As to the kind of experiment: Antihyperglycemic activity in Sprague-Dawley albino rat streptozotocin-induced beta-cell damaged diabetic model assessed as decrease of blood glucose level at 100 mg/kg, po administered 30 mins before glucose challenge measured after 5 hrs by glucometer. The arrangement: scale not given: the % may be the effect or the level left. It is filed as functional. Put shortly: (§4)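 Rats were made diabetic with streptozotocin 60 mg/kg ip in 100 mM citrate pH 4.5 after an overnight fast. Animals with glucose 144–270 mg/dl at 48 h were used, 5–6 per group. Compounds were given 100 mg/kg orally in 1.0% gum acacia. Sucrose 2.5 g/kg followed 30 min later. Glucose was read by glucostrips up to 300 min and at 24 h. Non-responders were excluded. Percent activity came from AUC versus control.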

The test system of test [10] is Rattus norvegicus. As to the kind of experiment: Antihyperglycemic activity in Sprague-Dawley albino rat streptozotocin-induced beta-cell damaged diabetic model assessed as decrease of blood glucose level at 100 mg/kg, po administered 30 mins before glucose challenge measured after 24 hrs by glucometer. It counts as functional. Further details: scale not given: the % may be the effect or the level left. Put shortly: as §4

Test [11] deals with Rattus norvegicus. As to the kind of experiment: Antidyslipidemic activity in Charles Foster rat assessed as reduction of Triton WR-1339-induced increase of blood triglyceride level at 100 mg/kg, po after 18 hrs. Further details: scale not given: the % may be the effect or the level left. It counts as functional. In a few lines:
as §1

A short description of test [12]: Inhibition of glycogen phosphorylase assessed as inositol phosphate release after 30 mins. In a few lines:
as §2

The test system of test [13] is Rattus norvegicus. As to the kind of experiment: Antihyperglycemic activity in po dosed Sprague-Dawley albino rat streptozotocin-induced beta-cell damaged diabetic model assessed as decrease of blood glucose level […] measured after 24 hrs by glucometer. It counts as functional.
For test [14], the species on record is Mus musculus. As to the kind of experiment: Antihyperglycemic activity in C57BL/KsBom-db db/db mouse assessed as decrease in blood glucose AUC level measured on day 10 by oral glucose tolerance test (reference value: 32480 +/- 5098 %). The arrangement: scale not given: the % may be the effect or the level left. It counts as functional.
For test [15], the species on record is Mus musculus. Put plainly: Antihyperglycemic activity in C57BL/KsBom-db db/db mouse assessed as decrease in blood glucose AUC level measured on day 5 by oral glucose tolerance test (reference value: 30730 +/- 3687 %). It is filed as functional. The arrangement: scale not given: the % may be the effect or the level left.
The target in test [16] is T3, Tyrosine-protein phosphatase non-receptor type 1 (Homo sapiens, UniProt P18031).
T3 sequence (P18031 whole entry): T1 sequence (whole entry)
Put plainly: Inhibition of PTP1B assessed as p-nitrophenolate ion production pretreated for 10 mins measured after 30 mins. In a few lines: as §3

Activity calls are given as the source filed them. No cut-off for these calls is given here.

Sequence of Dipeptidyl peptidase 4 (Homo sapiens) (P27487 whole entry, looked up): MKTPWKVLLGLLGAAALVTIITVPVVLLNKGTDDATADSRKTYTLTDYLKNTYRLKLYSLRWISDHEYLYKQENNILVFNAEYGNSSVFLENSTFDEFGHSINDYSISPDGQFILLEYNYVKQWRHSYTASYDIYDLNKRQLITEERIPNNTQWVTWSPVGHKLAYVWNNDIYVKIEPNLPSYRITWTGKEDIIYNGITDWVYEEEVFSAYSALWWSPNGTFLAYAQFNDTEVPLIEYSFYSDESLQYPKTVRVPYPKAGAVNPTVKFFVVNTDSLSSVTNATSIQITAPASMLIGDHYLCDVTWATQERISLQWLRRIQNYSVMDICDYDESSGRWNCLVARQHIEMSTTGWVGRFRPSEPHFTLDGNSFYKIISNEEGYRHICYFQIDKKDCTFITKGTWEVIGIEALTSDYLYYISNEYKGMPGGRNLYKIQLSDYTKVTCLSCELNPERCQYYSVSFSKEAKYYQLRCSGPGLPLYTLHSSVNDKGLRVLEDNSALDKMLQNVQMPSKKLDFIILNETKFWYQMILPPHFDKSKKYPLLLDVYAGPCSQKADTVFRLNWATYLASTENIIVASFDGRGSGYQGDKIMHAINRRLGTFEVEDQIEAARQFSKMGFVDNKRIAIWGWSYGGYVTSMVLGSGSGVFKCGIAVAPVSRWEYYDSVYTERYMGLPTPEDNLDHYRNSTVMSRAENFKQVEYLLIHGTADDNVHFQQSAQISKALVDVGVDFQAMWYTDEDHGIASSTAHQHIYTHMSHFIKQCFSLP

The term inhibition denotes the change of the read-out against control, counted positive when it falls. As a reminder, the IC50 is the concentration that gives 50% inhibition. Regarding `CC1(C)CC(=O)C2=C(C1)NC(C(=O)O)=CC2c1ccccc1` (centres undefined), the Activity is recorded as 28.9% with Rattus norvegicus [1]; -8.99% in the test on Rattus norvegicus [3]; -7.89% in the test on Rattus norvegicus [7]; 18.3% in the test on Rattus norvegicus [9]; 16.7% in the test with Rattus norvegicus [10]; -13.86% in the test on Rattus norvegicus [11]. Further, the inhibition in [2] worked out at 14.6%; in test [4], 4.6%; in test [5], 77.3%; in test [6], 28.9%; in [8], 17.1%. The IC50 in test [12] was determined as 6.1 µM.
For orientation: ED50 means the dose that gives a 50% effect, or the effect in half of the subjects. `CC1(C)CC(=O)C2=C(C1)NC(c1ccccc1)=CC2c1ccc(F)cc1` (centres undefined): the Activity in the test with Rattus norvegicus [1] is 41.3%; in the test on Rattus norvegicus [3], -22.45%; in the test with Rattus norvegicus [7], -18.83%; in the test with Rattus norvegicus [9], 29.9%; in the test on Rattus norvegicus [10], 32.3%; in the test on Rattus norvegicus [11], -26.34%. Also, the values for the Activity in the test filed under Mus musculus [14] and in the test filed under Mus musculus [15] were -32.6% and -13.2%, respectively. Also, the inhibition result in test [2] and in test [4] was “inactive” throughout. The ED50 in the test on Rattus norvegicus [13] was found to be 47.3 mg/kg. Further, the values for the inhibition in [5], in test [6] and in [8] were 14.6%, 88.2% and 7.38%, respectively. For the same compound, in test [16], the IC50 amounted to 2.9 µM.
On to `CC1(C)CC(=O)C2=C(C1)NC(C(=O)O)=CC2c1ccc(Cl)cc1` (centres undefined), for which the Activity in the test with Rattus norvegicus [1] is listed as 13.7%; in the test on Rattus norvegicus [3], -17.45%; with Rattus norvegicus [7] it was -15.38%; with Rattus norvegicus [9], 16.6%; with Rattus norvegicus [10], 12.2%; with Rattus norvegicus [11], -11.97%. In addition, the inhibition result in test [2], in test [4] and in test [8] was “inactive” each time. Moreover, the inhibition amounted to 63.4% in test [5] and 25.4% in test [6]. In test [12], the IC50 turned out to be 9.7 µM.
For `COc1ccc(C2C=C(C(=O)O)NC3=C2C(=O)CC(C)(C)C3)cc1` (centres undefined), the Activity in the test with Rattus norvegicus [1] was 42.7%; in the test on Rattus norvegicus [3], -24.63%; in the test with Rattus norvegicus [7], -21.82%; with Rattus norvegicus [9], 29.7%; in the test with Rattus norvegicus [10], 33.2%; with Rattus norvegicus [11] it was -19.34%. Besides, the values for the Activity in the test filed under Mus musculus [14] and in the test filed under Mus musculus [15] were -39.6% and -17.9%, respectively. The inhibition in [2] is 5.7%; in test [4] it was 11.2%; in test [5], 78.3%; in test [6], 35.4%. The ED50 with Rattus norvegicus [13] stood at 48.6 mg/kg. The inhibition entry in test [8] is “inactive”. Also, the IC50 in test [12] turned out to be 5.9 µM.
